Test results from ChEMBL document CHEMBL3232893, “Design of antiviral stapled peptides containing a biphenyl cross-linker” (Bioorg Med Chem Lett, 2014).
Each block holds one compound with its values, some of them ahead of it.

Experiments:
[1] = test system: Human immunodeficiency virus 1; assay: Antiviral activity against HIV-1 pseudotyped virus expressing HIV-1 isolate A envelope QB726.70M.ENV.B3 assessed as reduction of luciferase production after 3 days by single-cycle neutralization assay; type: functional, organism-based; details: Human immunodeficiency virus 1, 72 h
Method in brief: (§1)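 Single-cycle assay using pseudoviruses carrying Env from primary HIV-1 isolates of subtypes A, A/D, A/G, B, C and D reference viruses. Read-out is luciferase production, and IC50 is determined.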

[2] = test system: Human immunodeficiency virus 1; assay: Antiviral activity against HIV-1 pseudotyped virus expressing HIV-1 isolate C envelope ZM135M.PL10a, SVPC15 assessed as reduction of luciferase production after 3 days by single-cycle neutralization assay; type: functional, organism-based; details: Human immunodeficiency virus 1, 72 h; method in brief: as §1
[3] = test system: Human immunodeficiency virus 1; assay: Antiviral activity against HIV-1 pseudotyped virus expressing HIV-1 isolate D envelope QA465.59M.ENV.D1 assessed as reduction of luciferase production after 3 days by single-cycle neutralization assay; type: functional, organism-based; details: Human immunodeficiency virus 1, 72 h; method in brief: as §1
[4] = test system: Human immunodeficiency virus 1; assay: Antiviral activity against HIV-1 pseudotyped virus expressing HIV-1 isolate D envelope QD435.100M.ENV.A4 assessed as reduction of luciferase production after 3 days by single-cycle neutralization assay; type: functional, organism-based; details: Human immunodeficiency virus 1, 72 h; method in brief: as §1
[5] = Cytotoxicity against human TZM-bl cells after 3 days by XTT assay; type: cell-based
[6] = Cytotoxicity against human MT2 cells after 4 days by XTT assay; type: cell-based
[7] = test system: Human immunodeficiency virus 1; assay: Antiviral activity against HIV-1 pseudotyped virus expressing HIV-1 isolate D envelope QD435.100M.ENV.E1 assessed as reduction of luciferase production after 3 days by single-cycle neutralization assay; type: functional, organism-based; details: Human immunodeficiency virus 1, 72 h; method in brief: as §1
[8] = test system: Human immunodeficiency virus 1; assay: Antiviral activity against HIV-1 pseudotyped virus expressing HIV-1 isolate C envelope HIV-26191-2, clone 48 assessed as reduction of luciferase production after 3 days by single-cycle neutralization assay; type: functional, organism-based; details: Human immunodeficiency virus 1, 72 h; method in brief: as §1
[9] = test system: Human immunodeficiency virus 1; assay: Antiviral activity against HIV-1 pseudotyped virus expressing HIV-1 isolate A envelope QF495.23M.ENV.A3 assessed as reduction of luciferase production after 3 days by single-cycle neutralization assay; type: functional, organism-based; details: Human immunodeficiency virus 1, 72 h; method in brief: as §1
[10] = test system: Human immunodeficiency virus 1; assay: Antiviral activity against HIV-1 pseudotyped virus expressing HIV-1 isolate AD envelope QA790.204I.ENV.A4 assessed as reduction of luciferase production after 3 days by single-cycle neutralization assay; type: functional, organism-based; details: Human immunodeficiency virus 1, 72 h; method in brief: as §1
[11] = Binding affinity to HIV-1 capsid protein C-terminal domain M184A/W185A mutant at 20 uM by isothermal titration calorimetric analysis; parameters: species or system Human immunodeficiency virus 1
Method in brief: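 ITC: 625 μM CTD M184A/W185A mutant titrated in 10 μL aliquots into 20 μM peptide in the cell. The integrated binding isotherm was fitted to a single-site binding equation to give Kd.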

[12] = test system: Human immunodeficiency virus 1; assay: Antiviral activity against HIV-1 pseudotyped virus expressing HIV-1 isolate C envelope Du156, clone 12 (SVPC3) assessed as reduction of luciferase production after 3 days by single-cycle neutralization assay; type: functional, organism-based; details: Human immunodeficiency virus 1, 72 h; method in brief: as §1
[13] = test system: Human immunodeficiency virus 1; assay: Antiviral activity against HIV-1 pseudotyped virus expressing HIV-1 isolate A envelope QH343.21M.ENV.A10 assessed as reduction of luciferase production after 3 days by single-cycle neutralization assay; type: functional, organism-based; details: Human immunodeficiency virus 1, 72 h; method in brief: as §1
[14] = test system: Human immunodeficiency virus 1; assay: Antiviral activity against HIV-1 pseudotyped virus expressing HIV-1 isolate B envelope PVO, clone 4 (SVPB11) assessed as reduction of luciferase production after 3 days by single-cycle neutralization assay; type: functional, organism-based; details: Human immunodeficiency virus 1, 72 h; method in brief: as §1
[15] = test system: Human immunodeficiency virus 1; assay: Antiviral activity against HIV-1 pseudotyped virus expressing HIV-1 isolate A envelope QF495.23M.ENV.B2 assessed as reduction of luciferase production after 3 days by single-cycle neutralization assay; type: functional, organism-based; details: Human immunodeficiency virus 1, 72 h; method in brief: as §1
[16] = test system: Human immunodeficiency virus 1; assay: Antiviral activity against HIV-1 pseudotyped virus expressing HIV-1 isolate B envelope pRHPA4259 clone 7 (SVPB14) assessed as reduction of luciferase production after 3 days by single-cycle neutralization assay; type: functional, organism-based; details: Human immunodeficiency virus 1, 72 h; method in brief: as §1
[17] = test system: Human immunodeficiency virus 1; assay: Antiviral activity against HIV-1 pseudotyped virus expressing HIV-1 isolate C envelope HIV-25925-2, clone 22 assessed as reduction of luciferase production after 3 days by single-cycle neutralization assay; type: functional, organism-based; details: Human immunodeficiency virus 1, 72 h; method in brief: as §1
[18] = test system: Human immunodeficiency virus 1; assay: Antiviral activity against HIV-1 pseudotyped virus expressing HIV-1 isolate AG envelope CRF02_AG (clone 211) assessed as reduction of luciferase production after 3 days by single-cycle neutralization assay; type: functional, organism-based; details: Human immunodeficiency virus 1, 72 h; method in brief: as §1
[19] = test system: Human immunodeficiency virus 1; assay: Antiviral activity against HIV-1 pseudotyped virus expressing HIV-1 isolate B envelope pREJO4541 clone 67 (SVPB16) assessed as reduction of luciferase production after 3 days by single-cycle neutralization assay; type: functional, organism-based; details: Human immunodeficiency virus 1, 72 h; method in brief: as §1
[20] = Binding affinity to HIV-1 Yu2 full-length gp120 by surface plasmon resonance analysis; parameters: species or system Human immunodeficiency virus type 1 (isolate YU2)
Method in brief: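 Gp120 binding was measured by SPR. Sensorgrams were fitted to a 1:1 Langmuir model to give ka and kd, and Kd was calculated from these rate constants.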

[21] = test system: Human immunodeficiency virus 1; assay: Antiviral activity against HIV-1 NL4-3-HXB2 pseudovirus co-transfected with luciferase gene infected in human TZM-bl cells assessed as reduction of luciferase production after 3 days by single-cycle neutralization assay; type: functional, organism-based; details: Human immunodeficiency virus 1, NL4-3-HXB2, TZM-bl, 72 h
Method in brief: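 Single-cycle neutralization in TZM-bl cells; read-out is reduction of luciferase production. IC50 derived from dose-response.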

[22] = test system: Human immunodeficiency virus 1; assay: Antiviral activity against HIV-1 pseudotyped virus expressing HIV-1 isolate AG envelope CRF02_AG (clone 263) assessed as reduction of luciferase production after 3 days by single-cycle neutralization assay; type: functional, organism-based; details: Human immunodeficiency virus 1, 72 h; method in brief: as §1
[23] = test system: Human immunodeficiency virus 1; assay: Antiviral activity against HIV-1 pseudotyped virus expressing HIV-1 isolate D envelope QD435.100M.ENV.B5 assessed as reduction of luciferase production after 3 days by single-cycle neutralization assay; type: functional, organism-based; details: Human immunodeficiency virus 1, 72 h; method in brief: as §1
[24] = test system: Human immunodeficiency virus 1; assay: Antiviral activity against HIV-1 pseudotyped virus expressing HIV-1 isolate D envelope QA013.70I.ENV.M12 assessed as reduction of luciferase production after 3 days by single-cycle neutralization assay; type: functional, organism-based; details: Human immunodeficiency virus 1, 72 h; method in brief: as §1
[25] = test system: Human immunodeficiency virus 1; assay: Antiviral activity against HIV-1 pseudotyped virus expressing HIV-1 isolate B envelope pCAAN5342 clone A2 (SVPB19) assessed as reduction of luciferase production after 3 days by single-cycle neutralization assay; type: functional, organism-based; details: Human immunodeficiency virus 1, 72 h; method in brief: as §1
[26] = test system: Human immunodeficiency virus 1; assay: Antiviral activity against HIV-1 pseudotyped virus expressing HIV-1 isolate C envelope ZM233M.PB6, SVPC9 assessed as reduction of luciferase production after 3 days by single-cycle neutralization assay; type: functional, organism-based; details: Human immunodeficiency virus 1, 72 h; method in brief: as §1
[27] = test system: Human immunodeficiency virus 1; assay: Antiviral activity against HIV-1 pseudotyped virus expressing HIV-1 isolate B envelope SC422661, clone B (SVPB8) assessed as reduction of luciferase production after 3 days by single-cycle neutralization assay; type: functional, organism-based; details: Human immunodeficiency virus 1, 72 h; method in brief: as §1
[28] = test system: Human immunodeficiency virus 1; assay: Antiviral activity against HIV-1 pseudotyped virus expressing HIV-1 isolate D envelope QA465.59M.ENV.A1 assessed as reduction of luciferase production after 3 days by single-cycle neutralization assay; type: functional, organism-based; details: Human immunodeficiency virus 1, 72 h; method in brief: as §1
[29] = test system: Human immunodeficiency virus 1; assay: Antiviral activity against HIV-1 pseudotyped virus expressing HIV-1 isolate AD envelope QA790.204I.ENV.E2 assessed as reduction of luciferase production after 3 days by single-cycle neutralization assay; type: functional, organism-based; details: Human immunodeficiency virus 1, 72 h; method in brief: as §1
[30] = test system: Human immunodeficiency virus 1; assay: Antiviral activity against HIV-1 3B infected in human MT-2 cells assessed as reduction in p24 antigen level incubated for overnight measured on fourth day post infection by multi-cycle infection assay based sandwich ELISA; type: functional, organism-based; details: Human immunodeficiency virus 1, 3B, MT2
Method in brief: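 Multi-cycle infection in MT-2 cells; read-out is reduction of p24 levels. IC50 derived from dose-response.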

SMILES: CC[C@H](C)[C@H](NC(C)=O)C(=O)N[C@@H](CO)C(=O)N[C@@H](Cc1ccccc1)C(=O)N[C@@H]1CSCc2ccc(cc2)-c2ccc(cc2)CSC[C@@H](C(=O)N[C@@H](CCC(=O)O)C(=O)N[C@@H](CO)C(=O)NCC(=O)N[C@@H](CO)C(N)=O)NC(=O)[C@H](Cc2ccc(O)cc2)NC(=O)[C@H](Cc2ccc(O)cc2)NC(=O)[C@H](CC(=O)O)NC(=O)[C@H](CC(C)C)NC(=O)[C@H](CC(C)C)NC(=O)[C@H](CCC(=O)O)NC1=O
- IC50 [1]: 15.4 µM
- IC50 [2]: 1 µM
- IC50 [3]: 7.7 µM
- IC50 [4]: 1 µM
- CC50 at 72 h [5]: > 103 µM
- CC50 at 96 h [6]: > 103 µM
- IC50 [7]: 15.4 µM
- IC50 [8]: 6.3 µM
- IC50 [9]: 1.4 µM
- IC50 [10]: 7 µM
- Kd [11]: 17.5 µM
- IC50 [12]: 17.9 µM
- IC50 [13]: 15.4 µM
- IC50 [14]: 3.5 µM
- IC50 [15]: 10 µM
- IC50 [16]: 1.6 µM
- IC50 [17]: 1.1 µM
- IC50 [18]: 4 µM
- IC50 [19]: 3.4 µM
- Kd [20]: 7.4 µM
- IC50 [21]: 1.9 µM
- IC50 [22]: 4.4 µM
- IC50 [23]: 15.4 µM
- IC50 [24]: 15.4 µM
- IC50 [25]: 4.6 µM
- IC50 [26]: 3.6 µM
- IC50 [27]: 3.7 µM
- IC50 [28]: 15.4 µM
- IC50 [29]: 7.7 µM
- IC50 [30]: 2.8 µM

- IC50 [21]: 3.1 µM
- IC50 [30]: 5.5 µM
SMILES: CC[C@H](C)[C@H](NC(C)=O)C(=O)N[C@@H](CO)C(=O)N[C@@H](Cc1ccccc1)C(=O)N[C@@H]1CSCc2ccc(cc2)-c2ccc(cc2)CSC[C@@H](C(=O)N[C@@H](CCC(=O)O)C(=O)N[C@@H](CO)C(=O)NCC(=O)N[C@@H](CO)C(N)=O)NC(=O)[C@H](Cc2ccc(O)cc2)NC(=O)[C@H](Cc2ccc(O)cc2)NC(=O)[C@H](CC(=O)O)NC(=O)[C@H](CC(C)C)NC(=O)[C@H](CC(C)C)NC(=O)[C@H](CCC(N)=O)NC1=O
- CC50 at 72 h [5]: > 103 µM
- CC50 at 96 h [6]: > 103 µM

- IC50 [21]: 1.8 µM
- IC50 [30]: 8.8 µM
SMILES: CC[C@H](C)[C@H](NC(C)=O)C(=O)N[C@@H](CO)C(=O)N[C@@H](Cc1ccccc1)C(=O)N[C@@H]1CSCc2ccc(cc2)-c2ccc(cc2)CSC[C@@H](C(=O)N[C@@H](CCC(=O)O)C(=O)N[C@@H](CO)C(=O)NCC(=O)N[C@@H](CO)C(N)=O)NC(=O)[C@H](Cc2ccc(O)cc2)NC(=O)[C@H](Cc2ccc(O)cc2)NC(=O)[C@H](CC(N)=O)NC(=O)[C@H](CC(C)C)NC(=O)[C@H](CC(C)C)NC(=O)[C@H](CCC(=O)O)NC1=O
- CC50 at 72 h [5]: > 102 µM
- CC50 at 96 h [6]: > 102 µM

- IC50 [21]: 1.4 µM
- IC50 [30]: 4.1 µM
SMILES: CC[C@H](C)[C@H](NC(C)=O)C(=O)N[C@@H](CO)C(=O)N[C@@H](Cc1ccccc1)C(=O)N[C@@H]1CSCc2ccc(cc2)-c2ccc(cc2)CSC[C@@H](C(=O)N[C@@H](CCC(=O)O)C(=O)N[C@@H](CO)C(=O)NCC(=O)N[C@@H](CO)C(N)=O)NC(=O)[C@H](Cc2ccc(O)cc2)NC(=O)[C@H](Cc2ccc(O)cc2)NC(=O)[C@H](CC(=O)O)NC(=O)[C@H](C)NC(=O)[C@H](CC(C)C)NC(=O)[C@H](CCC(=O)O)NC1=O
- CC50 at 72 h [5]: > 52 µM
- CC50 at 96 h [6]: 26 µM
